Measurements pooled from the literature.
Lines come from different studies, so protocols differ.
Target: Mitogen-activated protein kinase 14 (MAPK14, Homo sapiens, UniProt Q16539)

With COc1ccc2[nH]c3c4[nH]c5ccc(OC)cc5c4c4c(c3c2c1)C(=O)NC4=O the remaining binding was 87% (binding; competition with immobilised ligand; 1 µM).
For C=CC(=O)N1CCC([C@@H]2CCNc3c(C(N)=O)c(-c4ccc(Oc5ccccc5)cc4)nn32)CC1, the inhibition was 1% (enzyme activity; inhibitor; 1 µM).
COc1ccc2oc(-c3ccc4nc(N)oc4c3)c/c(=N\c3ccccc3NC(=O)CCN)c2c1 gave a remaining binding of 109% (binding; 1 µM).
With CCCCC(=O)Nc1ccc(-c2ccc3ncn(CCC)c(=O)c3c2)cn1 the remaining binding was 88% (binding; competition with immobilised ligand; 0.5 µM).
For C1=C/COCc2cc(ccc2OCCN2CCCC2)Nc2nccc(n2)-c2cccc(c2)COC/1, the remaining signal was 89% (cell-free assay; 0.1 µM).
C#Cc1cnc(Nc2ccnc(CO)c2)nc1Nc1ccccc1S(C)(=O)=NC#N (stereo not drawn) gave a remaining signal of 91% (cell-free assay; 1 µM).
N#Cc1ccc(NC(=O)Nc2ccccc2)cc1 gave a remaining binding of 79% (cell-free assay; competition with immobilised ligand; 25 µM).
The inhibition of CC#CC(=O)N1CCC[C@H]1c1nc(-c2ccc(C(=O)Nc3ccccn3)cc2)c2c(N)nccn12 is reported as 0% (enzyme activity; inhibitor; 1 µM).
With CN1CCN(C(=O)c2ccc(NC(=O)Nc3ccc(N(C)c4ccnc(Nc5ccc(CS(C)(=O)=O)cc5)n4)cc3)cc2)CC1 the remaining binding was 83% (binding; competition with immobilised ligand; 1 µM).
